Data as given in ChEMBL document CHEMBL2407075, “Sulphonamido-quinoxalines: search for anticancer agent” (Eur J Med Chem, 2013).

Legend:
Type in all cases: functional
[1] = test system: 786-0; experiment: Growth inhibition of human 786-0 cells assessed as cell growth at 10^-4 M after 48 hrs by sulforhodamine B assay; details: 786-0, 48 h, read-out: Activity
Outline: (§1)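 Five-dose NCI-60 run (0.01, 0.1, 1, 10 and 100 µM, as 10-fold dilutions from a DMSO stock made at 400× the top final level). Cells were grown in RPMI 1640 with 5% FBS and 2 mM glutamine and plated for 24 h. They were then exposed for 48 h at 37 °C and 5% CO2. TCA fixation was followed by SRB staining with A515 read-out. Percent growth was taken relative to time-zero and control plates.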

[2] = test system: SK-OV-3; experiment: Growth inhibition of human SKOV3 cells assessed as cell growth at 10^-7 M after 48 hrs by sulforhodamine B assay; details: SK-OV-3, 48 h, read-out: Activity
[3] = test system: PC-3; experiment: Growth inhibition of human PC3 cells assessed as cell growth at 10^-4 M after 48 hrs by sulforhodamine B assay; details: PC-3, 48 h, read-out: Activity
[4] = test system: NCI-H522; experiment: Growth inhibition of human NCI-H522 cells assessed as cell growth at 10^-8 M after 48 hrs by sulforhodamine B assay; details: NCI-H522, 48 h, read-out: Activity
[5] = test system: HOP-92; experiment: Growth inhibition of human HOP92 cells assessed as cell growth at 10^-5 M after 48 hrs by sulforhodamine B assay; details: HOP-92, 48 h, read-out: Activity
Outline: (§2)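 Five-dose screen at NCI. Cells in RPMI 1640 with 5% FBS and 2 mM L-glutamine, seeded at 5000–40,000 cells/well and grown 24 h at 37 °C, 5% CO2 before dosing, with time-zero plates TCA-fixed. Drug diluted from DMSO stock to 0.01, 0.1, 1, 10 and 100 µM final, 48 h. Cells fixed with cold TCA (10% final), stained with 0.4% SRB and read at 515 nm. Percent growth from Tz, control and test absorbances; GI50, TGI and LC50 from dose-response curves.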

[6] = test system: SR; experiment: Growth inhibition of human SR cells assessed as cell growth at 10^-5 M after 48 hrs by sulforhodamine B assay; details: read-out: Activity
[7] = test system: NCI-H322M; experiment: Growth inhibition of human NCI-H322M cells after 48 hrs by sulforhodamine B assay; details: for CC50: read-out: LC50 (the source's name)
Outline: (§3)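 Adherent cells in RPMI 1640 with 5% FBS and 2 mM L-glutamine were plated at 5000–40,000 cells/well and grown 24 h. Five concentrations (0.01–100 µM, DMSO stock) were added for 48 h at 37 °C. Cells were fixed with cold TCA (10% final) and stained with SRB, read at 515 nm. GI50 came from log concentration–growth curves against time-zero and control plates.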

[8] = test system: RPMI-8226; experiment: Growth inhibition of human RPMI8226 cells after 48 hrs by sulforhodamine B assay; details: RPMI-8226, 48 h; for CC50: read-out: LC50 (the source's name)
Outline: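 Leukemia suspension cells in RPMI 1640 with 5% FBS and 2 mM L-glutamine were plated at 5000–40,000 cells/well and grown 24 h. Five concentrations (0.01–100 µM) were given for 48 h at 37 °C. Settled cells were fixed with 80% TCA (16% final) and SRB-stained, read at 515 nm. GI50 came from dose–response curves against time-zero and control plates.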

[9] = test system: TK-10; experiment: Growth inhibition of human TK10 cells assessed as cell growth at 10^-8 M after 48 hrs by sulforhodamine B assay; details: TK-10, 48 h, read-out: Activity
[10] = test system: SK-MEL-28; experiment: Growth inhibition of human SK-MEL-28 cells assessed as cell growth at 10^-8 M after 48 hrs by sulforhodamine B assay; details: SK-MEL-28, 48 h, read-out: Activity
[11] = test system: KM12; experiment: Growth inhibition of human KM12 cells assessed as cell growth at 10^-5 M after 48 hrs by sulforhodamine B assay; details: KM12, 48 h, read-out: Activity
[12] = test system: SN12C; experiment: Growth inhibition of human SN12C cells after 48 hrs by sulforhodamine B assay; details: for CC50: read-out: LC50 (the source's name); outline: as §3
[13] = test system: T47D; experiment: Growth inhibition of human T47D cells assessed as cell growth at 10^-6 M after 48 hrs by sulforhodamine B assay; details: read-out: Activity
[14] = test system: SW-620; experiment: Growth inhibition of human SW620 cells assessed as cell growth at 10^-7 M after 48 hrs by sulforhodamine B assay; details: SW-620, 48 h, read-out: Activity
[15] = Growth inhibition of human Hs 578T cells assessed as cell growth at 10^-4 M after 48 hrs by sulforhodamine B assay; details: read-out: Activity; outline: as §2
[16] = test system: DU-145; experiment: Growth inhibition of human DU145 cells assessed as cell growth at 10^-7 M after 48 hrs by sulforhodamine B assay; details: DU-145, 48 h, read-out: Activity; outline: as §1
[17] = test system: SK-MEL-28; experiment: Growth inhibition of human SK-MEL-28 cells assessed as cell growth at 10^-4 M after 48 hrs by sulforhodamine B assay; details: SK-MEL-28, 48 h, read-out: Activity
[18] = test system: NCI-H322M; experiment: Growth inhibition of human NCI-H322M cells assessed as cell growth at 10^-7 M after 48 hrs by sulforhodamine B assay; details: read-out: Activity
[19] = test system: IGROV-1; experiment: Growth inhibition of human IGROV1 cells assessed as cell growth at 10^-6 M after 48 hrs by sulforhodamine B assay; details: IGROV-1, 48 h, read-out: Activity; outline: as §2
[20] = test system: HOP-62; experiment: Growth inhibition of human HOP62 cells assessed as cell growth at 10^-4 M after 48 hrs by sulforhodamine B assay; details: HOP-62, 48 h, read-out: Activity; outline: as §2
[21] = test system: A549; experiment: Growth inhibition of human A549/ATCC cells after 48 hrs by sulforhodamine B assay; details: A549, 48 h; for CC50: read-out: LC50 (the source's name); outline: as §3
[22] = test system: SR; experiment: Growth inhibition of human SR cells assessed as cell growth at 10^-7 M after 48 hrs by sulforhodamine B assay; details: read-out: Activity
[23] = test system: Malme-3M; experiment: Growth inhibition of human MALME-3M cells assessed as cell growth at 10^-6 M after 48 hrs by sulforhodamine B assay; details: read-out: Activity
[24] = test system: OVCAR-8; experiment: Growth inhibition of human OVCAR8 cells after 48 hrs by sulforhodamine B assay; details: OVCAR-8, 48 h; for CC50: read-out: LC50 (the source's name)
Outline: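 Five-dose NCI 60 screen at 0.01, 0.1, 1, 10 and 100 µM, 48 h exposure after 24 h preincubation, in RPMI 1640 with 5% FBS and 2 mM glutamine. Fixed with TCA (10% final for adherent cells, 16% for suspension cells), stained with SRB, A515 read. Percent growth uses time-zero (Tz), control and treated plates. GI50, TGI and LC50 are read from the dose-response curves.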

[25] = test system: MCF7; experiment: Growth inhibition of human MCF7 cells assessed as cell growth at 10^-6 M after 48 hrs by sulforhodamine B assay; details: MCF7, 48 h, read-out: Activity
[26] = test system: HCT-116; experiment: Growth inhibition of human HCT116 cells assessed as cell growth at 10^-6 M after 48 hrs by sulforhodamine B assay; details: HCT-116, 48 h, read-out: Activity; outline: as §2
[27] = test system: OVCAR-4; experiment: Growth inhibition of human OVCAR4 cells assessed as cell growth at 10^-5 M after 48 hrs by sulforhodamine B assay; details: OVCAR-4, 48 h, read-out: Activity

Compound | growth at 100 µM [1] [%] | growth at 0.1 µM [2] [%] | growth at 100 µM [3] [%] | growth at 0.01 µM [4] [%] | growth at 10 µM [5] [%] | growth at 10 µM [6] [%] | TGI [7] [µM] | CC50 [7] [µM] | GI50 [8] [µM] | CC50 [8] [µM] | growth at 0.01 µM [9] [%] | growth at 0.01 µM [10] [%] | growth at 10 µM [11] [%] | TGI [12] [µM] | CC50 [12] [µM] | growth at 1 µM [13] [%] | growth at 0.1 µM [14] [%] | growth at 100 µM [15] [%] | growth at 0.1 µM [16] [%] | growth at 100 µM [17] [%] | also measured
O=S(=O)(Nc1ccc(Cl)cc1)c1ccc2nc(-c3ccccc3)c(-c3ccccc3)nc2c1 | 75 | 99 | 42 | 93 | -13 | -48 | > 100 | > 100 | 1.43 | > 100 | 90 | 97 | 5 | > 100 | > 100 | 69 | 91 | 59 | 99 | 82 | growth at 0.1 µM [18]: 98%; growth at 1 µM [19]: 93%; growth at 100 µM [20]: 44%; TGI [21]: > 100 µM; CC50 [21]: > 100 µM; growth at 0.1 µM [22]: 88%; growth at 1 µM [23]: 103%; TGI [24]: > 100 µM; CC50 [24]: > 100 µM; growth at 1 µM [25]: 93%; growth at 1 µM [26]: 80%; growth at 10 µM [27]: 12%
O=S(=O)(Nc1ccccn1)c1ccc2nc(-c3ccccc3)c(-c3ccccc3)nc2c1 | 50 | 98 | 23 | 89 | -18 | -42 | > 100 | > 100 | 1.11 | > 100 | 92 | 101 | 6 | > 100 | > 100 | 54 | 102 | 46 | 99 | 82 | growth at 0.1 µM [18]: 102%; growth at 1 µM [19]: 102%; growth at 100 µM [20]: 39%; TGI [21]: > 100 µM; CC50 [21]: > 100 µM; growth at 0.1 µM [22]: 89%; growth at 1 µM [23]: 115%; GI50 [24]: 2.6 µM; TGI [24]: > 100 µM; CC50 [24]: > 100 µM; growth at 1 µM [25]: 87%; growth at 1 µM [26]: 75%; growth at 10 µM [27]: 10%
